Converted amounts (≈) assume the structure as drawn. The source made the active and inactive calls. The calls are words filed in the database; no cut-off is given here.
Columns and labels:
Type in all cases: functional
Candida albicans [1] = test: Growth inhibition of Candida albicans at 25 ug/ml
Staphylococcus aureus = test: Antimicrobial activity against Staphylococcus aureus
In short: (§1)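 Overnight bacterial culture diluted 1000-fold into fresh medium the next day, then exposed to compound at five doses (100, 25, 6.25, 1.56, 0.39 μg/mL) in DMSO (final 1% v/v). DMSO-only and ampicillin no-growth controls were included. Incubated overnight at 37 °C in duplicate. Scored as % growth inhibition, averaged over two independent determinations, giving MIC50.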

Vibrio harveyi = test: Antimicrobial activity against Vibrio harveyi; in short: as §1
Candida albicans [2] = test: Growth inhibition of Candida albicans at 100 ug/ml
[3] = test system: Mycolicibacterium smegmatis; test: Growth inhibition of Mycobacterium smegmatis at 100 ug/ml
[4] = test system: Mycolicibacterium smegmatis; test: Growth inhibition of Mycobacterium smegmatis at 25 ug/ml
[5] = test system: Mycolicibacterium smegmatis; test: Antimicrobial activity against Mycobacterium smegmatis
Candida albicans [6] = test: Antimicrobial activity against Candida albicans
Escherichia coli = test: Antimicrobial activity against Escherichia coli

| Structure (SMILES) | MIC50 [5] | Activity (Staphylococcus aureus) | Activity (Vibrio harveyi) | Activity (Candida albicans [6]) | also measured |
| --- | --- | --- | --- | --- | --- |
| C#CCNC(=O)c1ccc(S(N)(=O)=O)cc1 | > 100 µg/mL | inactive | inactive | inactive |  |
| CC1(C)S[C@@H]2[C@H](NC(=O)[C@H](N)c3ccccc3)C(=O)N2[C@H]1C(=O)O [AMPICILLIN] |  |  |  |  | MIC50 (Staphylococcus aureus): 500 µg/mL (≈ 1430 µM); MIC50 (Vibrio harveyi): 500 µg/mL (≈ 1430 µM); MIC50 (Escherichia coli): 500 µg/mL (≈ 1430 µM) |
| NS(=O)(=O)c1ccc(-n2cc(CO)nn2)cc1 | > 100 µg/mL | inactive | inactive | inactive |  |
| NS(=O)(=O)c1ccc(C(=O)NCc2cn(-c3ccc(S(N)(=O)=O)cc3)nn2)cc1 | 100 µg/mL (≈ 229 µM) | inactive | inactive | inactive |  |
| CN[C@@H]1[C@H](O[C@H]2[C@H](O[C@H]3[C@H](O)[C@@H](O)[C@H](N=C(N)N)[C@@H](O)[C@@H]3N=C(N)N)O[C@@H](C)[C@]2(O)C=O)O[C@@H](CO)[C@H](O)[C@H]1O [STREPTOMYCIN] | 500 µg/mL (≈ 860 µM) |  |  |  |  |
| [N-]=[N+]=Nc1ccc(S(N)(=O)=O)cc1 |  | inactive | inactive | inactive |  |
| C#CCOC(=O)c1ccc(S(N)(=O)=O)cc1 | > 100 µg/mL | inactive | inactive | inactive |  |
| NS(=O)(=O)c1ccc(C(=O)O)cc1 [CARZENIDE] | > 100 µg/mL | inactive | inactive | inactive |  |

The next lines start with results.

| MIC50 [5] | Structure (SMILES) | Activity (Staphylococcus aureus) | Activity (Vibrio harveyi) | Activity (Candida albicans [6]) | also measured |
| --- | --- | --- | --- | --- | --- |
| < 25 µg/mL | NS(=O)(=O)c1ccc(C(=O)OCc2cn(-c3ccc(S(N)(=O)=O)cc3)nn2)cc1 | inactive | inactive |  | inhibition at 25 µg/mL (Candida albicans [1]): 36%; inhibition at 100 µg/mL (Candida albicans [2]): 49%; inhibition at 100 µg/mL [3]: 92%; inhibition at 25 µg/mL [4]: 68%; MIC50 (Candida albicans [6]): 100 µg/mL (≈ 229 µM) |
| > 100 µg/mL | Nc1ccc(S(N)(=O)=O)cc1 [SULFANILAMIDE] | inactive | inactive | inactive |  |
